Screening results deposited in PubChem BioAssay by several laboratories.
CDK5 inh: inhibitors of human CDK5/p35 kinase, primary screen, biochemical, single concentration; Recombinant CDK5/p35, ADP-Glo luminescence, 60 min; inhibition, % at 10 µM; hit rate 0.01% among 330,000; Cyclin-dependent kinase 5 (Homo sapiens) + Cyclin-dependent kinase 5 activator 1 (Homo …;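 active means highest replicate inhibition of at least 50% and at least 75% of replicates reaching 50%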;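 further: plate controls were DMSO neutral control for no effect and GW8510 at 10 µM for full effect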
Target sequence (Q00535 whole entry, looked up): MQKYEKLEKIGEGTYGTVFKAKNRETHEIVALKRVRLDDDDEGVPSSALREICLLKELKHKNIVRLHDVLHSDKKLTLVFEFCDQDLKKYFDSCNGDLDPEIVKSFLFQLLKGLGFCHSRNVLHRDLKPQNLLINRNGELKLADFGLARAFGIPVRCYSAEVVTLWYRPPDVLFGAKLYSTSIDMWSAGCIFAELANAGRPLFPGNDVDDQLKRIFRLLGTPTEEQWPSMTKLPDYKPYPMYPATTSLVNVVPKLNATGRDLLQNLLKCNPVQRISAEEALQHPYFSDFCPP
Target sequence (Q15078 whole entry, looked up): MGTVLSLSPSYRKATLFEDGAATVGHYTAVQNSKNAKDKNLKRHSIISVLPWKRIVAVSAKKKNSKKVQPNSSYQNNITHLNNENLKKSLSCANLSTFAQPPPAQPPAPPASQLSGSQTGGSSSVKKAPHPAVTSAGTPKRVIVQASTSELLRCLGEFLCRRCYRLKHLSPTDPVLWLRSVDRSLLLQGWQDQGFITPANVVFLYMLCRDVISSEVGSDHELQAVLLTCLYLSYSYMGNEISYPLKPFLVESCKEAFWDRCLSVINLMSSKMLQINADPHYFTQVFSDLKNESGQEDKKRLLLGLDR
DYRK1A inh: rat Dyrk1A kinase inhibitors, primary screen, biochemical, single point, plate reader; ADP-Glo luminescence, NFATc1 peptide; AID 504441, 2011; inhibition, % at 12.5 µM; hit rate 0.43% among 310,000; Dual specificity tyrosine-phosphorylation-regulated kinase 1A (Rattus norvegicus), Q63470; in the data active means inhibition above about 50%;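 further: plate controls were vehicle with enzyme for no effect and no enzyme for full effect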
PvdQ inh: P. aeruginosa PvdQ acylase inhibitors, primary screen, biochemical, fluorescence, plate reader and imaging, single point; PvdQ acylase [Pseudomonas aeruginosa LESB58]; purified PvdQ acylase; inhibition, % at 10 µM; hit rate 0.063% among 340,000; AID 488965, 2010; in the data active means inhibition above about 30%, passing the limit was not always enough;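 further: 0% = vehicle neutral wells and 100% = reference inhibitor wells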
CAL PDZ FP-1: CAL PDZ peptide-binding inhibitors, primary screen, biochemical, fluorescence polarization, Cer-tagged CAL PDZ, HTS; Golgi-associated PDZ and coiled-coil motif-containing protein (Homo sapiens), Q9HD26; purified CAL PDZ, TMR-peptide fluorescence polarization, 1 h; inhibition, % at 20 µM; hit rate 0.02% among 330,000; AID 504414, 2011;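 active means highest replicate inhibition of at least 40%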;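 further: plate controls were DMSO neutral control wells for no effect and unlabeled competitor peptide control wells for full effect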
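System: purified tagged CAL PDZ domain construct (CerCALP). Schedule: 1 h incubation at room temperature before polarization reading. Medium: 25 mM sodium phosphate pH 7.4, 150 mM NaCl, TCEP, IgG, Thesit. Read-out: percent inhibition from loss of millipolarization. Measured by: FP readout, S and P plane fluorescence. Probe or stimulus: fluorescent TMR peptide probe.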
TbMetRS inhib: T. brucei MetRS inhibitors, primary screen, biochemical, luminescence; methionyl-tRNA synthetase (Trypanosoma brucei brucei); purified T. brucei MetRS, ATP depletion, Kinase-Glo luminescence; inhibition, % at 11.9 µM; hit rate 0.4% among 360,000; AID 624268, 2012;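 active means inhibition above a per-plate cutoff of the control wells' mean inhibition plus 3 SD, cut at about 5.5% in these data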;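 further: 0% = DMSO wells median and 100% = median of wells with control inhibitor compound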
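technique = Kinase-Glo luminescence, ATP depletion format | system = purified MetRS (methionyl-tRNA synthetase) enzyme from Trypanosoma brucei | timing = 15 min preincubation, 2 h reaction, all 25 °C | evaluation = percent inhibition versus plate control medians | dosing = single dose, 11.9 µM final nominal, 0.9% final DMSO | also added = substrates ATP, L-methionine and bulk Escherichia coli tRNA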
CAL PDZ FP-2: untagged CAL PDZ binding inhibitors, primary screen, biochemical, fluorescence polarization, HTS; purified CAL PDZ, TMR-peptide fluorescence polarization, 1 h; AID 602252, 2012; hit rate 0.92% among 300,000; inhibition, % at 24.9 µM; Golgi-associated PDZ and coiled-coil motif-containing protein (Homo sapiens), Q9HD26;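 active means mean inhibition of at least 30% with at least half of replicates also reaching 30%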;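 further: 0% = DMSO neutral control and 100% = excess unlabeled competitor peptide PRC23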
TbMetRS confirm: T. brucei MetRS inhibitors, confirmation, biochemical, luminescence | shares compounds with TbMetRS inhib | T. brucei MetRS enzyme, luminescence (ATP depletion) | inhibition, % at 11.9 µM | hit rate 93% among 1,400; in the data active means inhibition above about 7%
Jurkat tox: Jurkat T cell cytotoxicity, cytotoxicity control for T. brucei MetRS inhibitor project, luminescence, high throughput | Jurkat cells viability, ATP luminescence | hit rate 12% among 1,400 | shares compounds with TbMetRS inhib | inhibition, % at 8.3 µM; in the data active means inhibition above about 15%;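 further: 0% = vehicle and 100% = reference inhibitor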
Tb MetRS inh FP: T. brucei MetRS inhibitors, orthogonal assay for T. brucei MetRS inhibitor project, biochemical, fluorescence polarization; hit rate 44% among 1,400; AID 651607, 2012; purified T. brucei MetRS; shares compounds with TbMetRS inhib; inhibition, % at 11.9 µM; in the data active means inhibition above about 17%;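 further: 0% = vehicle wells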
Active calls of the source: *; . = no result given. An excerpt weighted towards active compounds, which were near 1.4% of everything screened.

SMILES	CDK5 inh	DYRK1A inh	PvdQ inh	CAL PDZ FP-1	TbMetRS inhib	CAL PDZ FP-2	TbMetRS confirm	Jurkat tox	Tb MetRS inh FP
NS(=O)(=O)c1cccc(NC(=O)CSc2nc3ccccc3[nH]2)c1	2	-6	-16	-3	7.8*	-4	16*	2	10
COc1cc(OCc2ccccc2)c(CC(=O)O)c([N+](=O)[O-])c1	.	.	.	.	0	.	.	.	.
O=C(CSc1nc2ccccc2[nH]1)NCc1ccc2c(c1)OCO2	-1	17	-3	-1	28*	-3	43*	1	20*
Clc1ccc2nc(-c3ccc(Cl)nc3)[nH]c2c1	-1	15	5	-6	25*	-7	46*	15*	22*
COC(=O)[C@]12CCCCC=C1N(Cc1ccc3c(c1)OCO3)C(=O)[C@H](CC(=O)N1CCSCC1)C2	.	.	.	.	-1	.	.	.	.
Cc1ccccc1C(NC(=O)C1CCN(Cc2ccc(Oc3ccccc3)cc2)CC1)c1ccsc1 (stereo unspecified)	.	.	.	.	0	.	.	.	.
Cc1ccccc1NC(=O)c1cnn(-c2ccccc2)c1C	1	4	-1	1	-2	.	.	.	.
COc1ccc(OC)c(CN2CCN(C(=O)c3cccc(S(=O)(=O)N(C)c4ccccc4)c3)CC2)c1	.	.	.	.	0	.	.	.	.
COc1ccc(CN2C(=O)C(CC(=O)NCC3CCCCC3)CC(C(=O)N(C(C)C)C(C)C)=C2C)cc1 (stereo unspecified)	.	.	.	.	-1	.	.	.	.
O=C(O)c1ccc(S(=O)(=O)/N=C2\C=C(Nc3ccccc3F)C(=O)c3ccccc32)cc1	4	57*	-11	1	9.2*	-4	15*	91*	6
COc1ccc(C)cc1C(=O)C1CC(C(=O)O)C(C)(C)C1C (stereo unspecified)	0	3	-11	0	0	-2	.	.	.
N#Cc1ccccc1C[C@H](N)C(=O)NC[C@H]1O[C@@H](n2cnc3c(N)ncnc32)[C@H](O)[C@@H]1O	.	.	.	.	1	.	.	.	.
CCc1nc(SCC(=O)O)c(C#N)c2c1CCCC2	0	-1	-12	-1	-1	.	.	.	.
C=CCc1cccc(CNc2nc3ccccc3n2C)c1O	1	-4	-12	3	28*	-5	46*	-1	26*
Nc1ccc2nc(-c3ccc(Cl)cc3)[nH]c2c1	0	5	-34	0	0	.	.	.	.
NC(Cc1ccc(Cl)cc1)c1csc(Nc2ccc(C(F)(F)F)cn2)n1 (stereo unspecified)	.	.	.	.	0	.	.	.	.
Cc1nc2ccccc2c2oc(C(=O)N3CCc4ccccc4C3)cc12	4	32	17	-2	8.7*	-2	8.9*	6	11
Cn1nnc(NCc2cc(Br)ccc2OCc2ccccc2F)n1	1	-32	13	-2	20*	-3	24*	9	9
Cc1ccccc1-c1cnc(C(O)c2cc(Cl)cc(Cl)c2)[nH]1 (stereo unspecified)	.	.	.	.	53*	.	81*	6	57*
O=c1[nH]c2cc3ccccc3cc2nc1-c1nnnn1Cc1ccccc1	.	.	.	.	22*	.	38*	9	18*
C=CCc1cccc(CNc2cnc3ccccc3c2)c1O	0	3	-8	4	6.0*	2	12*	31*	13
COc1cc(/C=C/CNC[C@H]2O[C@@H](n3cnc4c(N)ncnc43)[C@H](O)[C@@H]2O)ccc1O	.	.	.	.	5	.	.	.	.
COCCCNC1=C(Cl)C(=O)c2ccccc2C1=O	1	.	-16	0	0	0	.	.	.
O=C(Nc1cccc(Cl)c1)c1ccc(-n2cncn2)c([N+](=O)[O-])c1	0	10	-9	-3	42*	-2	66*	4	37*
Cc1ccccc1OCCSCc1nc2ccccc2[nH]1	5	2	20	-1	6.2*	-4	17*	6	6
SMILES	CDK5 inh	DYRK1A inh	PvdQ inh	CAL PDZ FP-1	TbMetRS inhib	CAL PDZ FP-2	TbMetRS confirm	Jurkat tox	Tb MetRS inh FP
N#C/C(=N\Nc1cc(Cl)cc(Cl)c1)c1nnc2n1CCCCC2	-1	2	4	-4	24*	-6	40*	6	26*
CC(C)(C)c1ccccc1NC(=O)c1ccc(-n2cncn2)c([N+](=O)[O-])c1	-1	7	-3	-2	13*	1	43*	2	14
O=C(NC(Cc1ccccc1)C(=O)N1CCN(c2ccc(F)cc2)CC1)c1ccccc1 (stereo unspecified)	.	.	.	.	0	.	.	.	.
C/C(=N\Nc1nc2ccccc2[nH]1)c1ccc2c(c1)OCCO2	1	32	-10	0	3	-3	.	.	.
O=c1cc(-c2ccc(O)cc2)oc2cc(O[C@@H]3O[C@H](CO)[C@@H](O)[C@H](O)[C@H]3O[C@@H]3OC[C@](O)(CO)[C@H]3O)cc(O)c12	1	-8	-6	-6	0	-10	.	.	.
COc1ccccc1OCC(=O)Nc1cccc(S(=O)(=O)NC2=NCCCCC2)c1	3	-1	-5	-3	0	-3	.	.	.
CC(C)C[C@H]1CNC(=O)C(=O)N1CC1CCN(CC2CCC(C)CC2)CC1 (stereo partly specified)	.	.	.	.	-1	.	.	.	.
CCO[C@H]1OC(C(=O)NCc2nc3ccccc3[nH]2)=C[C@@H](c2csc3ccccc23)[C@@H]1CCCO	0	-4	1	0	7.6*	-5	38*	-1	13
Cc1cccc(CN2CCN(C3CN(Cc4ccc([N+](=O)[O-])cc4)S(=O)(=O)C3)CC2)c1 (stereo unspecified)	.	.	.	.	1	.	.	.	.
COc1cccc(N=C2SC(CC(=O)Nc3ccccc3)C(=O)N2Cc2ccccn2)c1 (stereo unspecified)	-3	.	-11	-2	6.6*	22	11*	3	9
O=C1Nc2ccccc2C(=O)N(Cc2ccccc2)C1C(=O)NC1CC1 (stereo unspecified)	.	.	.	.	-1	.	.	.	.
O=C1[C@H]2[C@@H](c3ccccc3)N[C@]3(CCCN(CC4CCCCC4)C3=O)[C@H]2C(=O)N1Cc1ccccc1	.	.	.	.	0	.	.	.	.
